Results: ChEMBL document CHEMBL3102739, “Synthesis and antiproliferative activity of conformationally restricted 1,2,3-triazole analogues of combretastatins in the sea urchin embryo model and against human cancer cell lines” (Bioorg Med Chem, 2014)

What was measured:
[1] = Growth inhibition of human UO31 cells after 48 hrs by SRB assay; assay type: functional; settings: UO-31, 48 h
TK-10 = assay: Growth inhibition of human TK10 cells after 48 hrs by SRB assay; assay type: functional; settings: TK-10, 48 h
[2] = Growth inhibition of human RXF393 cells after 48 hrs by SRB assay; assay type: functional; settings: RXF 393, 48 h
SN12C = assay: Growth inhibition of human SN12C cells after 48 hrs by SRB assay; assay type: functional
ACHN = assay: Growth inhibition of human ACHN cells after 48 hrs by SRB assay; assay type: functional
CAKI-1 = assay: Growth inhibition of human CAKI-1 cells after 48 hrs by SRB assay; assay type: functional; settings: CAKI-1, 48 h
786-0 = assay: Growth inhibition of human 786-0 cells after 48 hrs by SRB assay; assay type: functional; settings: 786-0, 48 h
A498 = assay: Growth inhibition of human A498 cells after 48 hrs by SRB assay; assay type: functional; settings: A498, 48 h
SK-OV-3 = assay: Growth inhibition of human SKOV3 cells after 48 hrs by SRB assay; assay type: functional; settings: SK-OV-3, 48 h
OVCAR-8 = assay: Growth inhibition of human OVCAR8 cells after 48 hrs by SRB assay; assay type: functional; settings: OVCAR-8, 48 h
[3] = Growth inhibition of human OVCAR4 cells after 48 hrs by SRB assay; assay type: functional; settings: OVCAR-4, 48 h
[4] = Growth inhibition of human OVCAR5 cells after 48 hrs by SRB assay; assay type: functional; settings: OVCAR-5, 48 h
OVCAR-3 = assay: Growth inhibition of human OVCAR3 cells after 48 hrs by SRB assay; assay type: functional; settings: OVCAR-3, 48 h
IGROV-1 = assay: Growth inhibition of human IGROV1 cells after 48 hrs by SRB assay; assay type: functional; settings: IGROV-1, 48 h
[5] = Growth inhibition of human UACC257 cells after 48 hrs by SRB assay; assay type: functional; settings: UACC-257, 48 h
UACC-62 = assay: Growth inhibition of human UACC62 cells after 48 hrs by SRB assay; assay type: functional; settings: UACC-62, 48 h
SK-MEL-5 = assay: Growth inhibition of human SK-MEL-5 cells after 48 hrs by SRB assay; assay type: functional; settings: SK-MEL-5, 48 h
SK-MEL-2 = assay: Growth inhibition of human SK-MEL-2 cells after 48 hrs by SRB assay; assay type: functional; settings: SK-MEL-2, 48 h
SK-MEL-28 = assay: Growth inhibition of human SK-MEL-28 cells after 48 hrs by SRB assay; assay type: functional; settings: SK-MEL-28, 48 h
M14 = assay: Growth inhibition of human M14 cells after 48 hrs by SRB assay; assay type: functional; settings: M14, 48 h
LOX IMVI = assay: Growth inhibition of human LOXIMVI cells after 48 hrs by SRB assay; assay type: functional
Malme-3M = assay: Growth inhibition of human MALME-3M cells after 48 hrs by SRB assay; assay type: functional
U-251 = assay: Growth inhibition of human U251 cells after 48 hrs by SRB assay; assay type: functional; settings: U-251, 48 h
SNB-75 = assay: Growth inhibition of human SNB75 cells after 48 hrs by SRB assay; assay type: functional; settings: SNB-75, 48 h
[6] = Growth inhibition of human SF539 cells after 48 hrs by SRB assay; assay type: functional; settings: SF-539, 48 h
SNB-19 = assay: Growth inhibition of human SNB19 cells after 48 hrs by SRB assay; assay type: functional; settings: SNB-19, 48 h
SF-295 = assay: Growth inhibition of human SF295 cells after 48 hrs by SRB assay; assay type: functional; settings: SF-295, 48 h
SF-268 = assay: Growth inhibition of human SF268 cells after 48 hrs by SRB assay; assay type: functional; settings: SF-268, 48 h
SW-620 = assay: Growth inhibition of human SW620 cells after 48 hrs by SRB assay; assay type: functional; settings: SW-620, 48 h
KM12 = assay: Growth inhibition of human KM12 cells after 48 hrs by SRB assay; assay type: functional; settings: KM12, 48 h
HT-29 = assay: Growth inhibition of human HT-29 cells after 48 hrs by SRB assay; assay type: functional; settings: HT-29, 48 h
HCT-15 = assay: Growth inhibition of human HCT15 cells after 48 hrs by SRB assay; assay type: functional; settings: HCT-15, 48 h
[7] = Growth inhibition of human HCC2998 cells after 48 hrs by SRB assay; assay type: functional; settings: HCC 2998, 48 h
HCT-116 = assay: Growth inhibition of human HCT116 cells after 48 hrs by SRB assay; assay type: functional; settings: HCT-116, 48 h
COLO 205 = assay: Growth inhibition of human COLO205 cells after 48 hrs by SRB assay; assay type: functional; settings: COLO 205, 48 h
NCI-H522 = assay: Growth inhibition of human NCI-H522 cells after 48 hrs by SRB assay; assay type: functional; settings: NCI-H522, 48 h
NCI-H460 = assay: Growth inhibition of human NCI-H460 cells after 48 hrs by SRB assay; assay type: functional; settings: NCI-H460, 48 h
NCI-H322M = assay: Growth inhibition of human NCI-H322M cells after 48 hrs by SRB assay; assay type: functional
NCI-H23 = assay: Growth inhibition of human NCI-H23 cells after 48 hrs by SRB assay; assay type: functional; settings: NCI-H23, 48 h
NCI-H226 = assay: Growth inhibition of human NCI-H226 cells after 48 hrs by SRB assay; assay type: functional; settings: NCI-H226, 48 h
[8] = Growth inhibition of human HOP92 cells after 48 hrs by SRB assay; assay type: functional; settings: HOP-92, 48 h
[9] = Growth inhibition of human EKVX cells after 48 hrs by SRB assay; assay type: functional
HOP-62 = assay: Growth inhibition of human HOP62 cells after 48 hrs by SRB assay; assay type: functional; settings: HOP-62, 48 h
A549 = assay: Growth inhibition of human A549 cells after 48 hrs by SRB assay; assay type: functional; settings: A549, 48 h
RPMI-8226 = assay: Growth inhibition of human RPMI8226 cells after 48 hrs by SRB assay; assay type: functional; settings: RPMI-8226, 48 h
SR = assay: Growth inhibition of human SR cells after 48 hrs by SRB assay; assay type: functional
MOLT-4 = assay: Growth inhibition of human MOLT4 cells after 48 hrs by SRB assay; assay type: functional; settings: MOLT-4, 48 h
K562 = assay: Growth inhibition of human K562 cells after 48 hrs by SRB assay; assay type: functional; settings: K562, 48 h
CCRF-CEM = assay: Growth inhibition of human CCRF-CEM cells after 48 hrs by SRB assay; assay type: functional
HL-60(TB) = assay: Growth inhibition of human HL-60(TB) cells after 48 hrs by SRB assay; assay type: functional; settings: HL-60, 48 h
Paracentrotus lividus [10] = assay: Antimitotic activity against sea urchin embryo free-swimming blastula model assessed as embryo spinning compound treated at 8 to 10 hrs post-fertilization measured after 0.25 to 20 hrs; assay type: functional, Blastula stage
Paracentrotus lividus [11] = assay: Antimitotic activity against sea urchin embryo model assessed as cleavage arrest of fertilized egg compound treated at 8 to 20 mins post-fertilization and 45 to 55 mins prior to first mitotic cycle completion measured 2.5 to 5.5 hrs post-fertilization; assay type: functional
Summary of the method: (§1)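 Fertilized eggs are exposed 8–20 min after fertilization to 2-fold decreasing concentrations. Stocks are 10 mM in DMSO, then diluted 10-fold in 95% EtOH; final DMSO is at most 0.05% and EtOH at most 1%. Embryos are kept as a monolayer, up to 2000 embryos/mL, in filtered seawater at room temperature. The value is the threshold concentration giving cleavage alteration, embryo death before hatching or full mitotic arrest. Duplicates were run.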

Paracentrotus lividus [12] = assay: Antimitotic activity against sea urchin embryo model assessed as cleavage alteration of fertilized egg compound treated at 8 to 20 mins post-fertilization and 45 to 55 mins prior to first mitotic cycle completion measured 2.5 to 5.5 hrs post-fertilization; assay type: functional; summary of the method: as §1

In the case of `COc1ccc(/C=C\c2cc(OC)c(OC)c(OC)c2)cc1O` [COMBRETASTATIN A4], the GI50 [1] is reported as 19 nM, the GI50 (TK-10) is reported as 100 nM and the GI50 [2] is reported as 2 nM. It also gave a GI50 (SN12C) of 6 nM, a GI50 (ACHN) of 6 nM and a GI50 (CAKI-1) of 26 nM. It also gave a GI50 (786-0) of 100 nM, a GI50 (A498) of 6 nM and a GI50 (SK-OV-3) of 59 nM. It also gave a GI50 (OVCAR-8) of 3 nM, a GI50 [3] of 14 nM and a GI50 [4] of 100 nM. For the same compound, the GI50 (OVCAR-3) was 2 nM, the GI50 (IGROV-1) was 15 nM and the GI50 [5] was 3 nM. It also gave a GI50 (UACC-62) of 6 nM, a GI50 (SK-MEL-5) of 4 nM and a GI50 (SK-MEL-2) of 4 nM. For the same compound, the GI50 (SK-MEL-28) was 8 nM, the GI50 (M14) was 3 nM and the GI50 (LOX IMVI) was 3 nM. It also gave a GI50 (Malme-3M) of 20 nM, a GI50 (U-251) of 4 nM and a GI50 (SNB-75) of 8 nM. It also gave a GI50 [6] of 3 nM, a GI50 (SNB-19) of 4 nM and a GI50 (SF-295) of 4 nM. For the same compound, the GI50 (SF-268) was 6 nM, the GI50 (SW-620) was 3 nM and the GI50 (KM12) was 5 nM. For the same compound, the GI50 (HT-29) was 100 nM, the GI50 (HCT-15) was 4 nM and the GI50 [7] was 63 nM. It also gave a GI50 (HCT-116) of 3 nM, a GI50 (COLO 205) of 100 nM and a GI50 (NCI-H522) of 2 nM. The GI50 (NCI-H460) was 3 nM, the GI50 (NCI-H322M) was 7 nM and the GI50 (NCI-H23) was 3 nM. The GI50 (NCI-H226) was 4 nM, the GI50 [8] was 3 nM and the GI50 [9] was 86 nM. The GI50 (HOP-62) was 3 nM, the GI50 (A549) was 16 nM and the GI50 (RPMI-8226) was 3 nM. For the same compound, the GI50 (SR) was 3 nM, the GI50 (MOLT-4) was 3 nM and the GI50 (K562) was 2 nM. The GI50 (CCRF-CEM) was 3 nM, the GI50 (HL-60(TB)) was 2 nM and the EC (Paracentrotus lividus [10]) was 0.05 µM. For the same compound, the EC (Paracentrotus lividus [11]) was 0.01 µM and the EC (Paracentrotus lividus [12]) was 0.002 µM.
